The source made the active and inactive calls. The rule behind the calls is not given here.
How the values were obtained:
Rattus norvegicus [1] = assay: Antihyperlipidemic activity in Charles-Foster rat assessed as reversal of triton-induced increase in plasma total cholesterol level at 100 mg/kg, po after 18 hrs relative to control; assay type: functional
Summary of the method: (§1)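 Male adult Charles Foster rats (200-225 g), 6 per group; triton WR-1339 400 mg/kg i.p. plus oral test agent in 0.2% gum acacia suspension, given together, diet withdrawn. After 18 h, retro-orbital EDTA blood was centrifuged 2500 g, 4 °C, 10 min; plasma was diluted 1:3 in saline and TC, PL and TG were assayed enzymatically (mg/dl). Mean ± SD; Student's t-test.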

Rattus norvegicus [2] = assay: Antihyperlipidemic activity in Charles-Foster rat assessed as post heparin lipolytic activity at 100 mg/kg, po after 18 hrs by spectrophotometric analysis relative to triton-treated control; assay type: functional
Summary of the method: (§2)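 Male adult Charles Foster rats (200-225 g), 6 per group. Triton WR-1339 400 mg/kg i.p.; test agent 100 mg/kg p.o. as gum acacia (0.2% w/v) suspension in water, given simultaneously, diet withdrawn; vehicle to control and triton groups. At 18 h under thiopentone (50 mg/kg), retro-orbital blood collected into EDTA and plasma separated. Post-heparin lipolytic activity read spectrophotometrically as nmol free fatty acid/h/ml plasma; mean ± SD; Student's t-test.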

Rattus norvegicus [3] = assay: Antihyperlipidemic activity in Charles-Foster rat assessed as reversal of triton-induced increase in plasma phospholipid level at 100 mg/kg, po after 18 hrs relative to control; assay type: functional; summary of the method: as §1
Rattus norvegicus [4] = assay: Antihyperlipidemic activity in Charles-Foster rat assessed as reversal of triton-induced increase in plasma phospholipid level at 100 mg/kg, po after 18 hrs relative to triton-treated control; assay type: functional; summary of the method: as §1
Rattus norvegicus [5] = assay: Antihyperlipidemic activity in Charles-Foster rat assessed as reversal of triton-induced increase in plasma triglyceride level at 100 mg/kg, po after 18 hrs relative to control; assay type: functional; summary of the method: as §1
Rattus norvegicus [6] = assay: Antihyperlipidemic activity in Charles-Foster rat assessed as post heparin lipolytic activity at 100 mg/kg, po after 18 hrs by spectrophotometric analysis relative to control; assay type: functional; summary of the method: as §2
Rattus norvegicus [7] = assay: Antihyperlipidemic activity in Charles-Foster rat assessed as reversal of triton-induced increase in plasma total cholesterol level at 100 mg/kg, po after 18 hrs relative to triton-treated control; assay type: functional; summary of the method: as §1
Rattus norvegicus [8] = assay: Antihyperlipidemic activity in Charles-Foster rat assessed as reversal of triton-induced increase in plasma triglyceride level at 100 mg/kg, po after 18 hrs relative to triton-treated control; assay type: functional; summary of the method: as §1
[9] = Antioxidant activity assessed as inhibition of hydroxyl radical generation at 200 ug/mL after 90 mins by spectrophotometric analysis relative to control; assay type: functional
Summary of the method: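 Hydroxyl radicals were generated non-enzymically from deoxyribose (2.8 mM), FeSO4 (2 mM), sodium ascorbate (2.0 mM) and H2O2 (2.8 mM) in KH2PO4 buffer pH 7.4, 2.5 mL final, with or without agent at 200 µg/ml, for 90 min at 37 °C. MDA was read spectrophotometrically by the thiobarbituric acid method against reference samples and reagent blanks.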

[10] = Antioxidant activity assessed as inhibition of microsomal lipid peroxidation at 200 ug/mL by spectrophotometric analysis relative to control; assay type: functional
Rattus norvegicus [11] = assay: Antihyperlipidemic activity in triton-induced Charles-Foster rat assessed as increase in plasma lecithin cholesterol acyltransferase activity at 100 mg/kg, po after 18 hrs by colorimetric assay; assay type: functional, organism-based; set-up: dose 100 mg/kg

Row | Compound | Activity (Rattus norvegicus [1]) | Activity (Rattus norvegicus [2]) | Activity (Rattus norvegicus [3]) | Activity (Rattus norvegicus [4]) | Activity (Rattus norvegicus [5]) | Activity (Rattus norvegicus [6]) | Activity (Rattus norvegicus [7]) | Activity (Rattus norvegicus [8]) | inhibition [9] | inhibition [10] | Activity (Rattus norvegicus [11])
1 | CC(C)c1cc(C(c2c[nH]c3ccccc23)c2c[nH]c3ccccc23)cc2cc(C(=O)c3ccc(Cl)cc3)oc12 | 162.1 mg/dL | 4% | 186.19 mg/dL | -10% | 194.4 mg/dL | 13.77 nmol/h/mL | -12% | -10% |  |  | 
2 | CC(C)c1cc(C(c2c[nH]c3ccccc23)c2c[nH]c3ccccc23)cc2cc(C(=O)c3ccc(C#N)cc3)oc12 | 167.63 mg/dL | 4% | 186.19 mg/dL | -10% | 193.81 mg/dL | 13.75 nmol/h/mL | -9% | -10% |  |  | 
3 | OC[C@@H](O)[C@@H](O)[C@H](O)[C@H](O)CO |  |  |  |  |  |  |  |  | 49% | 52% | 
4 | Cc1cc(C(c2c[nH]c3ccccc23)c2c[nH]c3ccccc23)cc2cc(C(=O)c3ccc(Cl)cc3)oc12 | 163.94 mg/dL | 9% | 186.19 mg/dL | -10% | 192.33 mg/dL | 14.39 nmol/h/mL | -11% | -11% |  |  | 
5 | COc1ccc(C(=O)c2cc3cc(C(c4c[nH]c5ccccc45)c4c[nH]c5ccccc45)cc(C)c3o2)cc1 | 162.1 mg/dL | 4% | 184.12 mg/dL | -11% | 194.49 mg/dL | 13.71 nmol/h/mL | -12% | -10% |  |  | 
6 | COc1ccc(C(=O)c2cc3cc(C(c4c[nH]c5ccccc45)c4c[nH]c5ccccc45)cc(C(C)(C)C)c3o2)cc1 | 171.31 mg/dL | 4% | 190.32 mg/dL | -8% | 198.82 mg/dL | 13.73 nmol/h/mL | -7% | -8% |  |  | 
7 | CCc1cc(C(c2c[nH]c3ccc([N+](=O)[O-])cc23)c2c[nH]c3ccc([N+](=O)[O-])cc23)cc2cc(C(=O)c3ccc(OC)cc3)oc12 | 176.84 mg/dL | 2% | 194.46 mg/dL | -6% | 207.46 mg/dL | 13.47 nmol/h/mL | -4% | -4% |  |  | 
8 | COc1ccc(C(=O)c2cc3cc(C(c4c[nH]c5ccccc45)c4c[nH]c5ccccc45)cc(C(C)C)c3o2)cc1 | 152.89 mg/dL | 12% | 175.84 mg/dL | -15% | 181.53 mg/dL | 14.79 nmol/h/mL | -17% | -16% |  |  | 
9 | Cc1ccc(C(=O)c2cc3cc(C(c4c[nH]c5ccccc45)c4c[nH]c5ccccc45)cc(C)c3o2)cc1 | 169.47 mg/dL | 8% | 190.32 mg/dL | -8% | 196.66 mg/dL | 14.26 nmol/h/mL | -8% | -9% |  |  | 
10 | Cc1cc(C(c2c[nH]c3ccccc23)c2c[nH]c3ccccc23)cc2cc(C(=O)c3ccc(C#N)cc3)oc12 | 171.25 mg/dL | 5% | 190.11 mg/dL | -8% | 200.98 mg/dL | 13.87 nmol/h/mL | -7% | -7% |  |  | 
11 | CCCc1cc(C(c2c[nH]c3ccc(O)cc23)c2c[nH]c3ccc(O)cc23)cc2cc(C(=O)c3ccc(OC)cc3)oc12 | 143.68 mg/dL | 15% | 161.36 mg/dL | -22% | 172.88 mg/dL | 15.19 nmol/h/mL | -22% | -20% |  |  | 
12 | CCc1cc(C(c2c[nH]c3ccccc23)c2c[nH]c3ccccc23)cc2cc(C(=O)c3ccc(Cl)cc3)oc12 | 147.36 mg/dL | 14% | 163.43 mg/dL | -21% | 170.72 mg/dL | 15.05 nmol/h/mL | -20% | -21% |  |  | 
13 | COc1ccc(C(=O)c2cc3cc(C(c4c[nH]c5ccc(OC)cc45)c4c[nH]c5ccc(OC)cc45)cc(Cl)c3o2)cc1 | 145.52 mg/dL | 15% | 165.5 mg/dL | -20% | 168.56 mg/dL | 15.19 nmol/h/mL | -21% | -22% |  |  | 
14 | CC(C)(C)c1cc(C(c2c[nH]c3ccccc23)c2c[nH]c3ccccc23)cc2cc(C(=O)c3ccc(Cl)cc3)oc12 | 165.78 mg/dL | 9% | 187.91 mg/dL | -9% | 194.49 mg/dL | 14.37 nmol/h/mL | -10% | -10% |  |  | 
15 | Cc1ccc(C)c(OCCCC(C)(C)C(=O)O)c1 [GEMFIBROZIL] | 121.57 mg/dL | 20% | 134.47 mg/dL | -35% | 142.63 mg/dL | 15.85 nmol/h/mL | -34% | -34% |  |  | Active
16 | COc1ccc(C(=O)c2cc3cc(C(c4c[nH]c5ccc([N+](=O)[O-])cc45)c4c[nH]c5ccc([N+](=O)[O-])cc45)cc(C(C)C)c3o2)cc1 | 167.63 mg/dL | 4% | 186.19 mg/dL | -10% | 193.81 mg/dL | 13.75 nmol/h/mL | -9% | -10% |  |  | 
17 | Cc1c(C)c2c(c(C)c1O)CC[C@@](C)(CCC[C@H](C)CCC[C@H](C)CCCC(C)C)O2 |  |  |  |  |  |  |  |  | 49% | 52% | 
18 | CCc1cc(C(c2c[nH]c3ccccc23)c2c[nH]c3ccccc23)cc2cc(C(=O)c3ccc(OC)cc3)oc12 | 169.47 mg/dL | 8% | 190.32 mg/dL | -8% | 196.66 mg/dL | 14.26 nmol/h/mL | -8% | -9% |  |  | 
